Test results as given in article PMC11276401 (RSC Advances, 2024).
Where “and” joins values, the source holds several entries; their conditions need not be identical. Identical values can stand only once.

Legend:
MCF-7 = test: SRB assay, in vitro anticancer activity; assay type: cell-based; settings: Homo sapiens, MCF7, 48 h, read-out: GI50 MCF-7
HeLa = test: SRB assay, in vitro anticancer activity; assay type: cell-based; settings: Homo sapiens, 48 h, read-out: GI50 HeLa
MIAPACA = test: SRB assay, in vitro anticancer activity; assay type: cell-based; settings: Homo sapiens, MIA PaCa-2, 48 h, read-out: GI50 MIAPACA
HeLa and MIAPACA = test: SRB assay, range stated over two cell lines; assay type: cell-based; settings: Homo sapiens, read-out: GI50 against HeLa and MIAPACA
bovine brain tubulin = test: Tubulin polymerization assay; assay type: biochemical; settings: read-out: Tubulin polymerization inhibition IC50; 2 mg/mL tubulin, 37 °C
[1] = system: caspase 3/7 in MCF-7 cells; test: Caspase-Glo 3/7 activation assay; assay type: cell-based, human; settings: 20 μg ml^−1, 24 h
Procedure, shortened: (§1)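 Caspase 3/7 activation in the named human cancer cells is expressed as percent activation after treatment with the test compound. Podophyllotoxin is run alongside as the positive control.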

[2] = system: caspase 3/7, 8, and 9 in HeLa, MCF-7 and MIA PaCa2 cancer cells; test: Caspase 3/7, 8 and 9 activation, values not assigned to a caspase or cell line; assay type: cell-based, human; settings: MCF-7 and MIA PaCa2 cells, assignment and concentration not clear
MCF-7, HeLa and MIAPACA = test: SRB assay, range stated over three cell lines; assay type: cell-based; settings: Homo sapiens, read-out: GI50 against three cell lines
Procedure, shortened: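 Human MCF-7, HeLa and MIA PaCa-2 cancer cell lines are exposed to the test compounds, with podophyllotoxin as positive control. Growth inhibition is reported as GI50.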

[3] = system: caspase 3/7 in HeLa cells; test: Caspase-Glo 3/7 activation assay; assay type: cell-based, human; settings: 20 μg ml^−1, 24 h
Procedure, shortened: as §1

[4] = system: caspase 3/7 in MIA PaCa2 cells; test: Caspase-Glo 3/7 activation assay; assay type: cell-based, human; settings: 20 μg ml^−1, 24 h
Procedure, shortened: as §1

Row | SMILES | GI50 (MCF-7) | GI50 (HeLa) | GI50 (MIAPACA) | IC50 (bovine brain tubulin) | GI50 (HeLa and MIAPACA) | caspase 3/7 activation [1] | caspase 3/7, 8, and 9 activations [2] | GI50 (MCF-7, HeLa and MIAPACA) | caspase 3/7 activation [3] | caspase 3/7 activation [4]
1 | COc1cc([C@@H]2c3cc4c(cc3[C@@H](OCc3cc(-c5cccc(C)c5)no3)[C@H]3COC(=O)C23)OCO4)cc(OC)c1OC (some centres unmarked) [Compound 6c] | 3920 ± 820 nM | 3830 ± 1540 nM | 4670 ± 1930 nM | – | – | – | – | – | – | –
2 | COc1cc([C@@H]2c3cc4c(cc3[C@@H](OCc3cc(-c5cc(C)cc(C)c5)no3)[C@H]3COC(=O)C23)OCO4)cc(OC)c1OC (some centres unmarked) [Compound 6d] | 1340 ± 230 nM | 2740 ± 520 nM | 2280 ± 290 nM | – | – | – | – | – | – | –
3 | COc1cc([C@@H]2c3cc4c(cc3[C@@H](OCc3cc(-c5ccc(Cl)cc5)no3)[C@H]3COC(=O)C23)OCO4)cc(OC)c1OC (some centres unmarked) [Compound 6f] | 2130 ± 370 nM | 3050 ± 1020 nM | 3140 ± 320 nM | – | – | – | – | – | – | –
4 | COc1cc([C@@H]2c3cc4c(cc3[C@@H](OCc3cc(-c5ccc(Br)cc5)no3)[C@H]3COC(=O)C23)OCO4)cc(OC)c1OC (some centres unmarked) [Compound 6g] | 4320 ± 830 nM | 7480 ± 690 nM | 6840 ± 2010 nM | – | – | – | – | – | – | –
5 | COc1cc([C@@H]2c3cc4c(cc3[C@H](O)[C@H]3COC(=O)[C@H]23)OCO4)cc(OC)c1OC [Podophyllotoxin, podophyllotoxin, reference compound] | 310 ± 190 nM | 740 ± 230 nM | 510 ± 120 nM | 840 nM | 510 to 740 nM | 91.9% | – | 310 to 510 nM | 86.9% | 88.6%

Second part, led by results:

Row | GI50 (MCF-7) | GI50 (HeLa) | GI50 (MIAPACA) | IC50 (bovine brain tubulin) | SMILES | GI50 (HeLa and MIAPACA) | caspase 3/7 activation [1] | caspase 3/7, 8, and 9 activations [2] | GI50 (MCF-7, HeLa and MIAPACA) | caspase 3/7 activation [3] | caspase 3/7 activation [4]
6 | 4870 ± 790 nM | 6120 ± 1080 nM | 13100 ± 3270 nM | – | COc1cc([C@@H]2c3cc4c(cc3[C@@H](OCc3cc(-c5ccc(F)cc5)no3)[C@H]3COC(=O)C23)OCO4)cc(OC)c1OC (some centres unmarked) [Compound 6h] | – | – | – | – | – | –
7 | 230 ± 120 nM | 1110 ± 290 nM | 1540 ± 180 nM | 1320 nM | COc1cc([C@@H]2c3cc4c(cc3[C@@H](OCc3cc(-c5ccc([N+](=O)[O-])cc5)no3)[C@H]3COC(=O)C23)OCO4)cc(OC)c1OC (some centres unmarked) [Compound 6j] | 1030 to 1540 nM | 90.1% | – | – | – | –
8 | 3150 ± 430 nM | 9680 ± 3120 nM | 18300 ± 2870 nM | – | COc1cc([C@@H]2c3cc4c(cc3[C@@H](OCc3cc(-c5cccc(Cl)c5)no3)[C@H]3COC(=O)C23)OCO4)cc(OC)c1OC (some centres unmarked) [Compound 6k] | – | – | – | – | – | –
9 | 360 ± 170 nM | 2190 ± 840 nM | 2330 ± 180 nM | 3790 nM | COc1cc([C@@H]2c3cc4c(cc3[C@@H](OCc3cc(-c5cc(Cl)cc(Cl)c5)no3)[C@H]3COC(=O)C23)OCO4)cc(OC)c1OC (some centres unmarked) [Compound 6m] | – | – | 44.8% and 53.4% and 65.0% and 63.0% and 41.9% and 51.7% | – | – | –
